Reference: PubChem BioAssay AID685 (PCMD, 2007)
Screen size: about 30,000 compounds; about 80 (0.3%) were called active.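 Rule for the calls: active = mutant and wild-type yeast strains alike exhibit over 30% growth inhibition; inconclusive = a strain exceeds 50% while the second remains under 30%; inactive = the rest.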 The entries come from a sample that favours actives as a whole.

Test: yeast growth toxicity, wild-type and mutant, primary screen, cytotoxicity control for eIF2B function restoration project, wild-type and eIF2Bepsilon R284H mutant, A595 (AID 685);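 note: 0% = untreated cell controls and 100% = YPD media blanks without cells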
Conditions: A595 turbidity, 16 h, stronger effect = higher value, screened at 25 µM (by protocol)
How it was run: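 system = S. cerevisiae wild-type or eIF2Bepsilon-R284H mutant strain | buffer or medium = YPD medium | dosing = one dose, 25 µM compound, 0.2% DMSO | schedule = 16 h at 30 °C | measured by = A595 turbidity | evaluation = growth inhibition (%) versus cell controls and blanks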

[1] = S. cerevisiae eIF2Bepsilon-R284H mutant growth

| SMILES | growth inhibition [1] | growth inhibition (S. cerevisiae wild-type growth) |
| --- | --- | --- |
| CS(=O)(=O)N(CC(=O)N1CCN(c2ccc(F)cc2)CC1)C1CCCCC1 | 4.76% | 3.1% (inactive) |
| CC(C)(C)C(=O)Cn1c(NCCO)nc2ccccc21 | -6.25% | 21% (inactive) |
| Cc1ccc(CNC(=O)COc2ccc(S(=O)(=O)NC(C)C)cc2)cc1 | 11.6% | 20.3% (inactive) |
| CCCCc1nnc(NC(=O)CSc2nc(C)cc(=O)[nH]2)s1 | 20% | 14.6% (inactive) |
| COc1ccc(N2CCN(C(=O)CCc3nc(-c4ccc(C)cc4)no3)CC2)cc1 | 5% | 10% (inactive) |
| CCCCNC(=O)OC(C)CNC(=O)OC (configuration not stated) | 15% | 15.4% (inactive) |
| Cc1ccc(C(=O)N2CCCC2)c(F)c1F | 20% | 0.21% (inactive) |
| CCOc1cc(NC(=O)c2cnccn2)c(OCC)cc1NC(=O)c1ccc(C)cc1 | -33.3% | -5.09% (inactive) |
| COc1ccc(S(=O)(=O)NCc2ccc(C(=O)N(C)Cc3ccco3)cc2)cc1 | 6.06% | -4.07% (inactive) |
| CC(C)(C)n1nnnc1C(c1ccc(F)cc1)N1CCN(Cc2ccc3c(c2)OCO3)CC1 (configuration not stated) | -18.2% | 15% (inactive) |
| O=S1(=O)C=C(SCCN2CCCC2)c2ccccc21 | 13.5% | 27.4% (inactive) |
| Cc1ccc(S(=O)(=O)N(c2cccc(C)c2)C2CCS(=O)(=O)C2)cc1 (configuration not stated) | 0% | 8.71% (inactive) |
| CCn1cc(C(=O)NCC2CCCO2)c(=O)c2cc(S(=O)(=O)N3CCCCC3)ccc21 (configuration not stated) | -11.1% | 6.79% (inactive) |
| COc1ccc(CN2CCCCC2C)cc1OC (configuration not stated) | 12.5% | 8.46% (inactive) |
| CC(C)N(C(=O)COC(=O)c1ccccc1C(=O)N1CCN(c2ccc(F)cc2)CC1)C(C)C | -1.35% | -10% (inactive) |
| O=C(c1ccc(CN2CCOCC2)cc1)N1CCN(c2ccccc2F)CC1 | 8.33% | 11.9% (inactive) |
| CCN(c1ccccc1)S(=O)(=O)c1ccc(C(=O)Nc2nccs2)cc1 | 0% | 18.7% (inactive) |
| COc1ccc(C2CC(=O)n3c(nc4ccccc43)S2)cc1OC (configuration not stated) | -2.13% | 32% (inactive) |
| COC(=O)c1ccc(S(=O)(=O)c2ccc(C(=O)OC)s2)s1 | -35.1% | -57.5% (inactive) |

| SMILES | growth inhibition [1] | growth inhibition (S. cerevisiae wild-type growth) |
| --- | --- | --- |
| O=C(O)CCC(=O)NCc1ccc(C(=O)O)cc1 | 16.7% | 9.62% (inactive) |
| O=C(CCc1ccccc1)NCc1cccnc1 | 4.55% | -12.1% (inactive) |
| O=C(CCS(=O)(=O)c1cccc2nsnc12)N1CCN(c2ccccc2F)CC1 | 12.5% | 11.5% (inactive) |
| CCOc1ccc(S(=O)(=O)Nc2ccc(S(=O)(=O)Nc3cc(OC)ccc3OC)cc2)cc1 | 6.38% | 5.67% (inactive) |
| Cc1cccn2c(=O)c(/C=C(\C#N)S(=O)(=O)c3ccc(Cl)cc3)c(N3CCC(C(N)=O)CC3)nc12 | 0% | 7.31% (inactive) |
| CC(=O)OC(C(=O)NC1CCCCC1)c1ccccc1 (configuration not stated) | 0% | 11% (inactive) |
| COC(=O)CNC(=O)c1ccccc1F | 16.3% | 19.7% (inactive) |
| CC(=NCc1ccco1)c1c(C(F)(F)F)[nH]n(-c2nc3ccccc3s2)c1=O | 7.61% | 34.2% (inactive) |
| O=C(NCCCCCCNC(=O)NCc1ccco1)NCc1ccco1 | 24.3% | 17.8% (inactive) |
| Cc1ccc(-n2ccc(=O)c(C(=O)O)n2)cc1 | 18.9% | 4.62% (inactive) |
| CCN1CCCC1Cn1cnc2c([nH]c3cc(OC)ccc32)c1=O (configuration not stated) | 8.7% | 10% (inactive) |
| COc1ccc(-c2cc(C)nc3nc(N)nn23)cc1 | 13.3% | 1.72% (inactive) |
| CC1(C)NC(=O)N(CCCCSc2ccc(Cl)cc2)C1=O | 15.6% | 21.2% (inactive) |
| Cc1cc(=O)[nH]c(SCc2cccc(F)c2)n1 | 0% | 10.8% (inactive) |
| O=C(CSc1n[nH]c(-c2cccnc2)n1)Nc1ccnc2ccccc12 | 7.69% | 1% (inactive) |
| CCN(CC)C(=O)CSc1nnc(C2CCCCC2)o1 | 6.82% | 9.66% (inactive) |
| O=S(=O)(NCC1OCCc2ccccc21)c1ccccc1 (configuration not stated) | 15.2% | 16.1% (inactive) |
| COc1cc(C)c(C(C)C)cc1S(=O)(=O)n1ccnc1 | -20% | -17% (inactive) |
| Cc1ccc(N2C(=O)CC(Sc3ncn[nH]3)C2=O)cc1 (configuration not stated) | 23.8% | 1.62% (inactive) |

| SMILES | growth inhibition [1] | growth inhibition (S. cerevisiae wild-type growth) |
| --- | --- | --- |
| CC(=O)c1cccc(NC(=O)Nc2ccc(C)cc2)c1 | 12.5% | -4.69% (inactive) |
| COc1ccc(O)c(C(=O)c2cnc3onc(C(C)C)c3c2)c1 | -10.5% | 8.18% (inactive) |
| COC(=O)c1cc(NC(=O)CC2C(=O)NCCN2C(=O)c2ccc(F)cc2)cc(C(=O)OC)c1 (configuration not stated) | 14.3% | 3.33% (inactive) |
| COc1ccc(NC(=O)Cn2c(=O)n(Cc3ccco3)c(=O)c3ccccc32)cc1 | -12.8% | -47.3% (inactive) |
| N/C(=N\OC(=O)Nc1ccc(Cl)c(Cl)c1)c1ncc(C(F)(F)F)cc1Cl | 30.3% | 35.2% (active) |
| CCCCNC(=O)C1CCCN(S(=O)(=O)c2ccc(S(=O)(=O)NCC(C)C)cc2)C1 (configuration not stated) | 28.2% | 0.77% (inactive) |
| COc1ccc(NC(=O)CC2COc3ccccc3O2)c(OC)c1 (configuration not stated) | 19.1% | 20% (inactive) |
| COc1cccc(OCc2cc(/C=N/NC(=O)c3nc(Cl)c(Cl)c(N)c3Cl)ccc2OC)c1 | -17.9% | -14.8% (inactive) |
| Cc1cc(C(=O)Nc2ccccc2N2CCOCC2)c2ccccc2n1 | 15.2% | 28.1% (inactive) |
| CCOC(=O)c1c(NC(=O)CSc2nnc(CNc3ccc(C)cc3C)o2)sc(C)c1C | 25.9% | 25.9% (inactive) |
| Cc1ccc(C(=O)CSc2nnc(Cn3nnc4ccccc43)n2C)cc1 | 3.7% | 16.7% (inactive) |
| CC/S(CC1CC1(Cl)Cl)=N\S(=O)(=O)c1ccc(C)cc1 (configuration not stated) | 25.5% | 20.7% (inactive) |
| CCN(CC)C(=O)CSc1ncnc2c1cnn2-c1ccccc1 | -12.9% | 1.3% (inactive) |
| CCn1c(-c2ccoc2C)n[nH]c1=S | 22.8% | 21.4% (inactive) |
| COc1ccc(OCC(=O)N2CCOCC2)cc1 | 17.9% | 15.5% (inactive) |
| CCOC(=O)C1C(=O)NCC1c1ccccc1 (configuration not stated) | 22.1% | 11.5% (inactive) |
| COC(=O)Nc1ncc(CN2CCCCC2)s1 | 6.45% | -0.8% (inactive) |
| COC(=O)c1c(C)c(C)nc(N)c1C#N | -9.52% | -10.8% (inactive) |
